This is an account of results in the array DNA melting data of Ke et al. (doi:10.1101/2024.01.08.574731).

The nature of data set [1]: folding enthalpy; higher = less favourable; fluorescence melt of hairpins on a sequencing array, two-state fit. The note with it: sodium 0.088 M. The procedure, abridged:
(§1)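 With Cy3 and quencher oligos annealed, library hairpins on a sequenced MiSeq flow cell were imaged for Cy3 fluorescence in 50 mM Na-HEPES pH 8.0, 25 mM NaCl, in 2.5 °C steps up to 60 °C. Melting temperature and folding enthalpy were derived from bootstrapped two-state fits of signals normalised to pre-quench Cy3 and to control constructs. Four replicates were combined by inverse variance, with fitted temperatures raised by 9.35 °C to match UV melts.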

A short description of data set [2]: melting temperature; fluorescence melt of hairpins on a sequencing array, two-state fit, raised by 9.35 °C to match UV melts. The note with it: sodium 0.088 M. In short, it runs like this:
as §1

Regarding GACTGAACGAAAGTTGTC (((..(((....)))))), the folding enthalpy in data set [1] is -19.5 kcal/mol. In addition, the Tm in data set [2] amounted to 32.8 °C.
Consider GACTGAGCGAAAGCTGTC (((..(((....)))))), for which the folding enthalpy in data set [1] is -12.7 kcal/mol. For the same sequence, the Tm in data set [2] worked out at 44.1 °C.
In the case of GACTGCCGAAAGGCGTC (((.(((....)))))), in data set [1], the folding enthalpy is -13.8 kcal/mol. Further, in data set [2], the Tm was 53.8 °C.
In the case of GACTGCGAAAGCAAGTC ((((((....))).))), the folding enthalpy in data set [1] is -21.3 kcal/mol. In data set [2], the Tm is 56.1 °C.
Turning to GACTGCGAAAGCACAGTC ((((((....)))..))), in data set [1], the folding enthalpy was -13.2 kcal/mol. Further, the Tm in data set [2] turned out to be 44.5 °C.
GACTGCGGAAACGCAGCC (.(((((....))))).): in data set [1], the folding enthalpy was -11.2 kcal/mol. Moreover, the Tm in data set [2] amounted to 52 °C.
Regarding GACTGGGCGAAAGCCGTC (((..(((....)))))), the folding enthalpy in data set [1] is -10.4 kcal/mol. In data set [2], the Tm came out at 56.1 °C.
Take GACTGTGAAAACAGTC ((((((....)))))): the folding enthalpy in data set [1] is -34.1 kcal/mol. For the same sequence, the Tm in data set [2] turned out to be 58.5 °C.
For GACTGTGGAAACACAGCC (.(((((....))))).), in data set [1], the folding enthalpy was -13.7 kcal/mol. Further, in data set [2], the Tm amounted to 43.7 °C.
As to GACTGTGGAAACACGGTC (((.(((....))).))), the folding enthalpy in data set [1] is -40.6 kcal/mol. Besides, the Tm in data set [2] turned out to be 52.2 °C.
The matching figures for GACTTAGCGAAAGCTGTC (((..(((....)))))): -14.6 kcal/mol and 43.8 °C.
As for GACTTCACGAAAGTGGTC (((..(((....)))))), the folding enthalpy in data set [1] is -12.1 kcal/mol. Further, the Tm in data set [2] is 31.4 °C.
For the sequence GACTTCCGAAAGGAGTC (((.(((....)))))), the folding enthalpy in data set [1] was -24.8 kcal/mol. Besides, the Tm in data set [2] is 46.4 °C.
Take GACTTCGAAAGAAGTC ((((((....)))))): the folding enthalpy in data set [1] is -38.8 kcal/mol. Besides, in data set [2], the Tm was found to be 62 °C.
For GACTTCGCGAAAGCGGTC (((..(((....)))))), the folding enthalpy in data set [1] was -7.56 kcal/mol. Moreover, in data set [2], the Tm amounted to 35.1 °C.
For the sequence GACTTCGGAAACGAAGTC (((((((....))))))), the folding enthalpy in data set [1] is -38.6 kcal/mol. In addition, the Tm in data set [2] came to 66.3 °C.
As for GACTTGACGAAAGTCGTC (((..(((....)))))), in data set [1], the folding enthalpy was -15.8 kcal/mol. In data set [2], the Tm stood at 51.7 °C.
With GACTTGGGAAACCAAGCC (.(((((....))))).), the folding enthalpy in data set [1] was -19.1 kcal/mol. In addition, in data set [2], the Tm came out at 41.8 °C.
The like results for GACTTGGGAAACTAGGTC (((.(.(....).).))) were, in that order, -9.69 kcal/mol and 25.4 °C.
For the sequence GACTTTGGAAACAGAGTC ((((.((....)).)))), the folding enthalpy in data set [1] is -31.1 kcal/mol. Moreover, the Tm in data set [2] amounted to 38.1 °C.
For GAGAAACGAAAGTTCTC (((.(((....)))))), in data set [1], the folding enthalpy is -24.4 kcal/mol. Moreover, in data set [2], the Tm stood at 40.9 °C.
Turning to GAGAAAGCGAAAGCTCTC (((..(((....)))))), the folding enthalpy in data set [1] was -14.6 kcal/mol. Moreover, the Tm in data set [2] was 40.2 °C.
The like results for GAGAAAGGAAACTTTCCC (.(((((....))))).) were, in that order, -12.3 kcal/mol and 25.1 °C.
Regarding GAGAACCGAAAGGTCCTC (((.(((....))).))), the folding enthalpy in data set [1] was -24.6 kcal/mol. For the same sequence, the Tm in data set [2] came to 46.6 °C.
Turning to GAGAACGAAAGTTGCTC ((((((....))).))), the folding enthalpy in data set [1] is -15.7 kcal/mol. The Tm in data set [2] came to 33.6 °C.
Regarding GAGAACGGAAACATTCTC (((((.(....).))))), the folding enthalpy in data set [1] was -23.5 kcal/mol. In addition, the Tm in data set [2] was 30.1 °C.
GAGAAGCCGAAAGGCCTC (((..(((....)))))): the folding enthalpy in data set [1] is -12.7 kcal/mol. Further, the Tm in data set [2] was determined as 37.4 °C.
For GAGAAGGCGAAAGCCCTC (((..(((....)))))), the folding enthalpy in data set [1] was -10.5 kcal/mol. In addition, the Tm in data set [2] was 37.2 °C.
Turning to GAGAATGGAAACATTCTC (((((((....))))))), the folding enthalpy in data set [1] was -40.6 kcal/mol. The Tm in data set [2] came to 54.7 °C.
As to GAGAATGGAAACGTTCTC (((((.(....).))))), in data set [1], the folding enthalpy is -33.9 kcal/mol. Further, in data set [2], the Tm came out at 42.9 °C.
In the case of GAGACACCGAAAGGTCTC (((..(((....)))))), in data set [1], the folding enthalpy was -20.4 kcal/mol. The Tm in data set [2] amounted to 42.2 °C.
The matching figures for GAGACACGAAAGTGCTC (((.(((....)))))): -16.6 kcal/mol and 44.6 °C.
On to GAGACCGAAAGGTCACTC ((((((....)))..))), for which the folding enthalpy in data set [1] is -13.8 kcal/mol. For the same sequence, in data set [2], the Tm was found to be 55.1 °C.
For the sequence GAGACCGAAAGGTGTCTC ((((((....)))..))), the folding enthalpy in data set [1] is -24 kcal/mol. For the same sequence, the Tm in data set [2] amounted to 51.9 °C.
Consider GAGACCGAAAGGTTCTC ((((((....))).))), for which the folding enthalpy in data set [1] was -22.3 kcal/mol. In addition, in data set [2], the Tm came to 54.2 °C.
With GAGACGAAAGTCTC (((((....))))), the folding enthalpy in data set [1] is -23.1 kcal/mol. In addition, the Tm in data set [2] came out at 67.1 °C.
For the sequence GAGACGGGAAACCGTCCC (.(((((....))))).), in data set [1], the folding enthalpy was -11.5 kcal/mol. For the same sequence, the Tm in data set [2] came out at 43.8 °C.
Take GAGACGGGAAACTGTCTC (((((.(....).))))): in data set [1], the folding enthalpy is -41.1 kcal/mol. Besides, in data set [2], the Tm worked out at 51.5 °C.
In the case of GAGACTGAAAAGTCTC ((((((....)))))), in data set [1], the folding enthalpy is -35.9 kcal/mol. In data set [2], the Tm was determined as 57.5 °C.
GAGACTGGAAACAGTTTC ((.((((....)))).)): the folding enthalpy in data set [1] was -29.6 kcal/mol. In data set [2], the Tm turned out to be 38.8 °C.
For GAGAGACCGAAAGGTCTC (((..(((....)))))), the folding enthalpy in data set [1] is -9.65 kcal/mol. Besides, the Tm in data set [2] worked out at 62.5 °C.
With GAGAGACGAAAGTCACTC (((.(((....))).))), the folding enthalpy in data set [1] is -35.1 kcal/mol. Further, the Tm in data set [2] worked out at 51.3 °C.
For GAGAGCCGAAAGGCACTC (((.(((....))).))), the folding enthalpy in data set [1] is -20.2 kcal/mol. Moreover, the Tm in data set [2] came out at 61.1 °C.
With GAGAGCGGAAACGCTCCC (.(((((....))))).), the folding enthalpy in data set [1] is -9.72 kcal/mol. Also, in data set [2], the Tm came out at 46.1 °C.
The matching figures for GAGAGGCGAAAGCCCTC (((.(((....)))))): -14.2 kcal/mol and 55.7 °C.
The like results for GAGAGTGGAAACACTCTC (((((((....))))))) were, in that order, -41.2 kcal/mol and 61.5 °C.
Take GAGATACGAAAGTACCTC (((.(((....))).))): in data set [1], the folding enthalpy is -31.3 kcal/mol. Moreover, the Tm in data set [2] is 41.5 °C.
In the case of GAGATGAAAATCTC (((((....))))), the folding enthalpy in data set [1] is -22.2 kcal/mol. Further, the Tm in data set [2] is 44 °C.
In the case of GAGATGACGAAAGTCCTC (((..(((....)))))), the folding enthalpy in data set [1] was -11.7 kcal/mol. The Tm in data set [2] is 30 °C.
On to GAGATGCGAAAGCAACTC (((.(((....))).))), for which the folding enthalpy in data set [1] is -23 kcal/mol. For the same sequence, in data set [2], the Tm was found to be 53.9 °C.
The matching figures for GAGATGGAAACATCTC ((((((....)))))): -37 kcal/mol and 53.5 °C.
The matching figures for GAGATGGGAAACTGTCTC ((((..(....)..)))): -21.5 kcal/mol and 33.2 °C.
Turning to GAGATTGAAAAATCTC ((((((....)))))), in data set [1], the folding enthalpy is -33.8 kcal/mol. The Tm in data set [2] was 47.9 °C.
With GAGATTGCGAAAGCACTC (((..(((....)))))), the folding enthalpy in data set [1] is -11.3 kcal/mol. The Tm in data set [2] worked out at 29.5 °C.
Consider GAGATTGGAAACAATTTC ((.((((....)))).)), for which the folding enthalpy in data set [1] was -17.9 kcal/mol. Moreover, the Tm in data set [2] came out at 32.4 °C.
